Test results taken from the array DNA melting data of Ke et al. (doi:10.1101/2024.01.08.574731).

Tests used:
[1] = melting temperature; fluorescence melt of hairpins on a sequencing array, two-state fit, raised by 9.35 °C to match UV melts; conditions: sodium 0.088 M
In short: (§1)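 Hairpins were imaged by Cy3 fluorescence on a sequenced MiSeq flow cell with annealed Cy3 and quencher oligos, in 50 mM Na-HEPES pH 8.0, 25 mM NaCl, in 2.5 °C steps up to 60 °C. Bootstrapped two-state fits of normalised signals gave melting temperature and folding enthalpy. Four replicates were combined by inverse variance, and fitted temperatures were raised by 9.35 °C to match UV melts.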

[2] = folding enthalpy; higher = less favourable; fluorescence melt of hairpins on a sequencing array, two-state fit; conditions: sodium 0.088 M
In short: as §1

Sequence	Tm [1] [°C]	folding enthalpy [2] [kcal/mol]
GCGCCGCGAAAGCTGAGC ((.(.((....)).).))	57.5	-20
GAGTGACGAAAGTCCCTC (((.(((....))).)))	45.1	-24.4
GGACCTCGAAAGAGTTCC (((.(((....))).)))	45	-27.2
CGTTAGAAATAACG (((((....)))))	37	-20.5
GCCTCCGAAAGGAGTGGC ((((((....)))..)))	50.3	-17.1
GATAGCGAAAGCTAGATC ((((((....)))..)))	45.2	-15.4
GTTTTGGCGAAAGCCAAC (((..(((....))))))	38.6	-8.06
GGGCTGGGAAACCGGTCC ((.(.((....)).).))	49.2	-44.6
GCCGTGCGAAAGCAGTGC ((..(((....)))..))	44.7	-12.4
GATCGGAAACGATC (((((....)))))	55.1	-28.7
GCTCAGCGAAAGCTGCGC ((.((((....)))).))	59.9	-24.8
GGGCCCTCGAAAGAGCCC (((..(((....))))))	48.1	-23
GCCTAGCGAAAGCCAGGC ((((.((....)).))))	62.2	-29.4
GGTGGTGGAAACACCATC (.(((((....))))).)	56.2	-26.2
GACGGAGGAAACTCTGTC (((.(((....))).)))	48	-39.4
CGATCGGAAACGAGTCG ((((((....))).)))	39.9	-24.7
GATGCCGAAAGGCCAATC ((((((....)))..)))	29.4	-8.85
GCATGCGAAAGCACTTGC ((((((....)))..)))	37.7	-15.4
GATCAACTGATTGATC ((((((....))))))	42.7	-32.3
GCGGGCGAAAGCCGTCGC ((((((....)))..)))	54.5	-17.3
GTGGTTCGAAAGAACAC (((.(((....))))))	47.8	-16.8
GGGCCAGCGAAAGCTCCC (((..(((....))))))	40.3	-14.5
GAAAAACGAAAGTTCTTC (((.(((....))).)))	28.2	-13.4

Sequence	Tm [1] [°C]	folding enthalpy [2] [kcal/mol]
CGTAACGGAAACGTAACG (((.(((....))).)))	44.8	-29.6
GATCCTCTCAGGATC ((((((...))))))	55	-36.4
GTTGGGGGAAACCCCAGC (.(((((....))))).)	49.8	-17.3
GTCACCGGAAACAGTGAC (((((.(....).)))))	44.9	-32.4
GTATGCGGAAACGCATGC (.(((((....))))).)	55.5	-21.2
GCTAGGGGAAACCCTAGC (((((((....)))))))	65.9	-44.2
GACACTGAAAAGTGTC ((((((....))))))	58.6	-34.5
CGATACGGAAACGTTCG (((.(((....))))))	42.3	-28.6
GTGACGCGAAAGCGCCAC (((.(((....))).)))	68	-33.9
GTGAGCGAAAGCTTCAC ((((((....))).)))	50.9	-19.1
GCGACGCGAAAGCTTGGC ((.(.((....)).).))	37.2	-10.3
GATCCAAGCCTGGATC ((((((....))))))	50.6	-40
GCTAAGCGAAAGCTATGC ((..(((....)))..))	43.5	-20.4
GGAAGCGAAAGCTAATCC ((((((....)))..)))	26.7	-12
GCGTAACAACGC ((((....))))	52.9	-27
GTACCTGGAAACAGGCAC ((.((((....)))).))	42.5	-22.1
GACTCCGGAAACAGAGTC (((((.(....).)))))	40.1	-36.5
GTTTATGGAAACATGAAC (((.(((....))).)))	35.7	-31.3
CTCCTGAAAAGGAG (((((....)))))	51.2	-20.3
GGGAGGCGAAAGCCACCC (((.(((....))).)))	65.6	-25.1
GGCACCGGAAACGGCACC ((..(((....)))..))	30.9	-15.8
GCTGCTCCGAAAGGAAGC (((..(((....))))))	47	-14.1
GTACGGCCGAAAGGCTAC (((..(((....))))))	28.7	-7.78

Sequence	Tm [1] [°C]	folding enthalpy [2] [kcal/mol]
GTCGCAGGAAACCGCGAC (((((.(....).)))))	58.9	-43.1
GTAGGCGAAAGCCGTTAC ((((((....)))..)))	39.8	-8.81
GTAAGCGAAAGCTGTTAC ((((((....)))..)))	32.6	-9.91
GGCGAGAAATCGCC (((((....)))))	65.5	-26.4
GATCTTTCCAAAGATC ((((((....))))))	47.3	-32.9
GGATTAGAAATAATCC ((((((....))))))	42.8	-29.3
GCCTACGAAAGTAAGGGC ((((((....)))..)))	46.8	-23.9
CGGACGGAAACGTAACCG ((((((....)))..)))	36.1	-28.7
GTTAGCGGAAACGTTGAC ((.(.((....)).).))	30	-14.7
GTGGCTGGAAACGGCCAC (((((.(....).)))))	64	-47.5
GTTTTGGGAAACCGAAAC ((((.((....)).))))	45.7	-38.3
ACAAGGAAACTTGT (((((....)))))	40.3	-12.6
GATCCCAAAGGGATC ((((((...))))))	65.5	-35.4
GATCTGTCTACAGATC ((((((....))))))	54.9	-47.5
GCTACCCCGAAAGGGAGC (((..(((....))))))	46.9	-22.8
GTCCTCGAAAGAGTGAC ((((((....))).)))	46.3	-25.7
GCTTCCGAAAGGACAAGC ((((((....)))..)))	38.5	-24.2
GGACTTGGAAACAAATCC (((.(((....))).)))	35.3	-12.4
GTATCCGAAAGGATCTAC ((((((....)))..)))	39.1	-13.7
GACCACGGAAACGTAGTC (((.(((....))).)))	37	-22.6
GCTCCGGGAAACTGGGGC ((.((.(....).)).))	48.1	-33.9
GATCGACACATCGATC ((((((....))))))	52.4	-38.5
GTCCCCCGAAAGGGAGAC (((.(((....))).)))	56.6	-30.1

Sequence	Tm [1] [°C]	folding enthalpy [2] [kcal/mol]
GCCAGCGGAAACACTGGC (((((.(....).)))))	52.8	-39.2
GCTAAGCGAAAGCACAGC (((..((....))..)))	42.7	-21.7
GGTAGGCGAAAGCCACC (((.(((....))))))	58.2	-16
GCTCTACCGAAAGGTAGC (((..(((....))))))	31.3	-9.29
GACAAGAAATTGTC (((((....)))))	37.2	-17.2
GCCTCAGGAAACTGAAGC ((.((((....)))).))	36.3	-24.9
GATCTGTGACAGATC ((((((...))))))	48.8	-31.5
GAGGTGGCGAAAGCCCTC (((..(((....))))))	43.7	-14.4
GTAGGAGGAAACTCCCAC ((.((((....)))).))	30.9	-16.4
GATCTCGGAAACGAGATC (((((((....)))))))	64.3	-45.5
GCGATGCTTCGC ((((....))))	62.3	-20.2
GGGGTTGGAAACGACCTC (.(((.(....).))).)	40.3	-20.7
GGGGACGGAAACGTCTCC ((.((((....)))).))	57.2	-27.5
GAGGGCGGAAACGCCCCC (.(((((....))))).)	45.8	-5.82
GATCTTCTAGAAGATC ((((((....))))))	49.6	-40.9
GAATTCCGAAAGGACTTC (((.(((....))).)))	36.1	-27.7
GTCCTCGAAAGAGCTGAC ((((((....)))..)))	29.5	-12.4
GCACTGCGAAAGCAATGC (((.(((....))).)))	51.5	-40.9
GCCTAGCGAAAGCTCCGC ((..(((....)))..))	25.9	-9.3
TCCGGGAAACCGGA (((((....)))))	53.2	-20.2
GATCGATCGTCGATC ((((((...))))))	51.7	-28.7
GCATTGCGAAAGCTACGC ((.(.((....)).).))	39.1	-14
GCAGACGAAAGTCTATGC ((((((....)))..)))	45.8	-14.9
